Screens deposited in PubChem by The Scripps Research Institute Molecular Screening Center.
V1aR counter – agonists of human V1a receptor, primary screen, counter-screen for OXTR agonist project, fluorescence, CHO-V1R cells; activation, % at 3 µM; hit rate 0.25% among 320,000; Fluo-8 calcium fluorescence, agonist mode; 0% DMSO, 100% 3 nM vasopressin; Vasopressin V1a receptor (Homo sapiens), P37288;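 active = activation above the mean activation of all tested compounds plus 3 SD, per screening run, cut at about 20% in these data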;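 note: signal is peak over basal fluorescence ratio across a 100 second FLIPR read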
Target sequence (P37288 whole entry, looked up): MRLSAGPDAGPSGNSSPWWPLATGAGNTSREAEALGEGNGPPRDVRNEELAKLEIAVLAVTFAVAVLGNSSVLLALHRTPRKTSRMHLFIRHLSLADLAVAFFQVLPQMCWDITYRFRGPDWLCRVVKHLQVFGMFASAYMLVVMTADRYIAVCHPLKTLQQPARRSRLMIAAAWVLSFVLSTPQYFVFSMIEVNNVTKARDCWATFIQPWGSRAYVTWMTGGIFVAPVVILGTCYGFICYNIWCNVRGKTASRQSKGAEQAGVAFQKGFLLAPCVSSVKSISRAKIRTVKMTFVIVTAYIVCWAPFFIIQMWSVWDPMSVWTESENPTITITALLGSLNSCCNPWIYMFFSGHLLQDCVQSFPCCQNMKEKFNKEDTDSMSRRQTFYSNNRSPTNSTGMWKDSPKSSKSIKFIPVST
OXTR potentiate – human OXTR potentiators, primary screen, fluorescence, CHO-OTR cells, Fluo-8 calcium. hit rate 0.061% among 320,000. Fluo-8 calcium fluorescence, potentiator mode; 0% = oxytocin EC15, 100% = EC100. activation, % at 3 µM. Oxytocin receptor (Homo sapiens), P30559;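 active = activation above that plate's cutoff, the mean activation of tested compounds plus 3 SD, cut at about 6.6% in these data, passing the limit was not always enough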
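test system = CHO-OTR cells, human receptor | compound = single-point 3.0 µM | schedule = 6 min compound pre-incubation at room temperature, 100 s kinetic read | signal = Fluo-8 no-wash calcium dye fluorescence, excitation 470-495 nm, emission 515-575 nm | repeats = single well per compound, singlicate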
TAAR1 antag – human TAAR1 antagonists, primary screen, Fluo-8 calcium fluorescence, CHO RD-HGA16 cells | Trace amine-associated receptor 1 (Homo sapiens), Q96RJ0 | antagonist | inhibition, % at 3 µM | hit rate 1.5% among 360,000;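 active = inhibition above a per-plate cutoff, the mean inhibition of test compounds on that plate plus 3 SD, cut at about 49% in these data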
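System: RD-HGA16 CHO cells with stable hTAAR1 and Gα16 | Probe or stimulus: EC80 β-phenethylamine stimulus | Dosing: 3 µM, single point | Times: Dye loading 75 min at 37 °C, then 30 min room temperature | Measured by: Fluo-8 calcium-sensitive fluorescence | Read-out basis: % inhibition of agonist calcium response | Replicates: n of 1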
OXTR ag – human OXTR agonists, primary screen, fluorescence, CHO-OTR cells, Fluo-8 calcium | Oxytocin receptor (Homo sapiens), P30559 | activation, % at 3 µM | AID 2435, 2010 | Fluo-8 calcium fluorescence; normalized: DMSO 0%, oxytocin 100% | hit rate 0.32% among 320,000;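 active = activation above the mean of all tested compounds plus 3 SD, cutoff set per screening run, cut at about 20% in these data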;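 note: peak over basal fluorescence ratio from a 100 s FLIPR kinetic read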
TAAR1 agonist – human TAAR1 agonists, primary screen, Fluo-8 calcium fluorescence, CHO RD-HGA16 cells. vehicle wells 0%, saturating PEA agonist 100%. activation, % at 3 µM. hit rate 0.99% among 360,000;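 active = activation above the mean activation of all test compounds in the run plus 3 SD, cut at about 38% in these data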
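System: CHO-derived RD-HGA16 cells with stable Gα16 and human TAAR1. Times: 17-24 h plating, Fluo-8 75 min 37 °C, 30 min RT. Measured by: calcium-sensitive Fluo-8 signal, excitation 470-495, emission 515-575 nm. Read-out basis: % activation relative to PEA EC100 response. Control set: DMSO and PEA EC100. Repeats: no replicates (n 1).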
A number is an active result; . = inactive; / = no result given. Shown are actives, neighbours in structure and some others; about 2.3% of the full set was active somewhere.

SMILES | V1aR counter | OXTR potentiate | TAAR1 antag | OXTR ag | TAAR1 agonist
COc1cc(/C=N/NC(=O)c2cccc(NC(=O)c3ccccc3Cl)c2)ccc1O | . | . | 53 | . | .
O=C(O)c1nn(Cc2ncc(-c3cccc(Cl)c3)o2)c(=O)c2ccccc12 | . | . | . | . | .
Cc1ccc(NC(=S)N(CCN(C)C)Cc2cc3cccc(C)c3[nH]c2=O)cc1 | . | . | . | . | .
CC1=CC2=NC(=O)/C(=C\c3cn(C)c4ccccc34)C(=N)N2O1 | . | . | . | . | .
C[C@H](CO)N1C[C@H](C)[C@@H](CN(C)C(=O)Nc2ccc(C(F)(F)F)cc2)Oc2c(NC(=O)Nc3ccc(C(F)(F)F)cc3)cccc2C1=O | . | . | 58 | . | .
N=C1C(=O)OCC1c1ccccc1NC(=O)c1ccc(F)cc1 (centres undefined) | . | . | . | . | .
O=C(Nc1cccs1)Nc1ccc(Br)cc1F | . | . | . | . | .
CCC(CC)C(=O)c1c[nH]c(C(=O)NC2CCCCCC2)c1 | . | . | . | . | .
CCN(Cc1cc2ccccc2[nH]c1=O)S(=O)(=O)c1ccc(OC)cc1 | . | . | . | . | .
C[C@H](CO)N1C[C@H](C)[C@H](CN(C)C(=O)c2ccccn2)Oc2cc(C#Cc3ccc(F)cc3)ccc2S1(=O)=O | / | / | . | / | .
CN(C)S(=O)(=O)c1cccc(C(=O)OCC(=O)Nc2sccc2C(N)=O)c1 | . | . | 74.8 | . | 41.4
O=C(c1ccc2c(=O)n(-c3ccccc3)c(=S)[nH]c2c1)N1CCCCC1 | . | . | . | . | .
COc1ccccc1CNC(=O)C(=O)NCC1OCCCN1S(=O)(=O)c1cccs1 (centres undefined) | . | . | . | . | .
CCOC(=O)[C@]12CCCC=C1N(CCc1ccc(OC)c(OC)c1)C(=O)[C@H](CC(=O)NCCc1ccccc1OC)C2 | / | / | . | / | 46
CCOC(=O)[C@]12CCCC=C1N(Cc1ccc(Cl)cc1Cl)C(=O)[C@H](CC(=O)NCCc1ccccc1OC)C2 | / | / | . | / | 40
COc1ccc(OC)c(CCNC(=O)Cc2ccc(NC(=O)C3=C(C)OCCS3)cc2)c1 | / | / | . | / | .
Cc1nnsc1NC(=O)OCc1ccccc1Cl | . | . | . | . | 41.0
N#C/C=C(/N)N1CCN(c2ccc(Cl)c(Cl)c2)CC1 | . | . | . | . | 38.5
CCOC(=O)C1=C(C)NC(C)=C(C(=O)OCCNC(=O)c2cccnc2)C1c1cccc([N+](=O)[O-])c1 (centres undefined) | . | . | / | . | /
COc1ccc2ccccc2c1/C=N/NC(=O)c1nnn(-c2nonc2N)c1CN(C)C | . | . | . | . | .
COc1ccc(C(=O)/C=C/Nc2ccc(S(=O)(=O)Nc3cccc(C(C)=O)c3)cc2)cc1 | . | . | 56 | . | .
O=C(NC1CCCC1)C(c1ccncc1)N(C(=O)c1ccco1)c1ccc(F)c(Cl)c1 (centres undefined) | . | . | . | . | .
Cc1cc(C)c(C#N)c(SCC(O)COc2ccc(Br)cc2)n1 (centres undefined) | . | . | 56 | . | .
COc1ccccc1/C=N/NC(=O)c1cccc(NC(=O)c2ccccc2C)c1 | . | . | . | . | .
O=C(O)C1=CC[C@@H](c2ccc(Cl)cc2)N(S(=O)(=O)c2ccc(Cl)cc2)[C@H]1c1ccc(Br)cc1 | . | . | 52 | . | .
COc1ccc(Nc2sc(C(=O)c3ccc(Cl)cc3)c(N)c2C(=O)Nc2ccccc2OC)cc1 | 40.3 | . | 72.6 | 47.2 | 106.6
COc1ccc(N2CCN(C(=O)COC(=O)c3oc4ccccc4c3C)CC2)cc1 | . | . | 51 | . | .
CC(=O)Nc1cc(-c2cccc(F)c2)cn2c(-c3ccc(F)cc3)cnc12 | / | / | 56 | / | .
CCCN1C(=O)/C(=C/c2ccc(N3CCOCC3)cc2)NC1=S | 31 | . | . | 25 | 54
Cn1cnc([N+](=O)[O-])c1Sc1ccncn1 | / | / | . | / | .
